From ChEMBL document CHEMBL4229410, “Facile construction of fused benzimidazole-isoquinolinones that induce cell-cycle arrest and apoptosis in colorectal cancer cells” (Bioorg Med Chem, 2018)
Active and inactive are the calls of the source. The calls are words filed in the database; no cut-off is given here.

Tests used:
HT-29 [1] = assay: Growth inhibition of human HT-29 cells by MTT assay; assay type: functional
How it was run: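 MTT viability assay: 3×10³ cells/well were pre-incubated for 24 h, then exposed to 0, 12.5, 25, 50, 100 or 200 μM for 12, 24, 48 or 72 h. MTT was added at 0.5 mg/mL final for 4 h, formazan dissolved in DMSO, and absorbance read at 570 nm. GI₅₀ was taken from growth-inhibition curves; mean ± SD of three independent experiments, each in sextuplicate.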

SW-620 [2] = assay: Antiproliferative activity against human SW620 cells after 48 hrs by BrdU/DAPI staining based immunofluorescence assay; assay type: functional, cell-based
How it was run: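 Cells seeded at 20,000 per well after reaching 80% confluence; exposed 48 h to 0, 25, 50, 75 μM, then 10 μM BrdU for 2 h. Paraformaldehyde fixation, 2 M HCl 30 min, 10% goat serum block, anti-BrdU primary overnight at 4 °C, secondary 120 min at room temperature, DAPI 300 nM. Fluorescence microscopy; percent BrdU-positive nuclei, mean ± SD of three independent experiments.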

HT-29 [3] = assay: Cell cycle arrest in human HT-29 cells assessed as accumulation at G1-phase at 50 uM after 48 hrs by propidium iodide staining based flow cytometry (reference value: 41.86%); assay type: functional
SW-620 [4] = assay: Induction of apoptosis in human SW620 cells assessed as increase in apoptotic bodies after 48 hrs by Hoechst 33342 staining based fluorescence microscopic analysis; assay type: functional, cell-based
SW-620 [5] = assay: Induction of apoptosis in human SW620 cells assessed as late apoptotic cells at 75 uM after 48 hrs by Annexin-V-FITC/propidium iodide staining based flow cytometry (reference value: 1.2%); assay type: functional
HT-29 [6] = assay: Induction of apoptosis in human HT-29 cells after 48 hrs by Annexin-V-FITC/propidium iodide staining based flow cytometry; assay type: functional, cell-based
HT-29 [7] = assay: Induction of apoptosis in human HT-29 cells assessed as reduction in BCL2 expression after 48 hrs by Western blot analysis; assay type: functional, cell-based
How it was run: (§1)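 HT29 or SW620 cells were treated at 0, 25, 50 and 75 μM for 48 h and lysed in RIPA with protease and phosphatase inhibitors. Protein was quantified by BCA. 50 μg lysate was run on 8–15% SDS-PAGE and transferred to PVDF. Blocking was 5% BSA/TBST for 2 h; primary antibodies were applied overnight at 4 °C, then HRP secondary 1 h at room temperature.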

Homo sapiens = species: Homo sapiens; assay: Inhibition of PI3K in human SW620 cells assessed as reduction in AKT phosphorylation at S473 residue up to 75 uM after 48 hrs by Western blot analysis; assay type: cell-based
HT-29 [8] = assay: Increase in PTEN expression in human HT-29 cells after 48 hrs by Western blot analysis; assay type: functional, cell-based; how it was run: as §1
[9] = test system: Tyrosine-protein kinase ABL1 (Homo sapiens), P00519 [T315I]; assay: Inhibition of human phosphorylated ABL1 T315I mutant (S229 to K512 residues) expressed in mammalian expression system assessed as residual activity at 5 uM by KINOMEscan assay relative to control
[10] = molecular target: RAC-beta serine/threonine-protein kinase (Homo sapiens, UniProt P31751); assay: Inhibition of human AKT2 expressed in bacterial expression system assessed as residual activity at 5 uM by KINOMEscan assay relative to control
[11] = molecular target: Inhibitor of nuclear factor kappa-B kinase subunit alpha (Homo sapiens) (UniProt O15111); assay: Inhibition of full length human IKKalpha (M1 to E745 residues) expressed in mammalian expression system assessed as residual activity at 5 uM by KINOMEscan assay relative to control
[12] = molecular target: Phosphatidylinositol 4,5-bisphosphate 3-kinase catalytic subunit gamma isoform (Homo sapiens, UniProt P48736); assay: Inhibition of human PIK3CG (S144 to A1102 residues) expressed in mammalian expression system assessed as residual activity at 5 uM by KINOMEscan assay relative to control
[13] = molecular target: Serine/threonine-protein kinase pim-3 (Homo sapiens, UniProt Q86V86); assay: Inhibition of human PIM3 (G16 to A317 residues) expressed in bacterial expression system assessed as residual activity at 5 uM by KINOMEscan assay relative to control
[14] = molecular target: Non-receptor tyrosine-protein kinase TYK2 (Homo sapiens, UniProt P29597); assay: Inhibition of human TYK2 JH1 catalytic domain (V877 to C1187 residues) expressed in mammalian expression system assessed as residual activity at 5 uM by KINOMEscan assay relative to control
[15] = molecular target: Tyrosine-protein kinase ABL1 (Homo sapiens, UniProt P00519, T315I); assay: Binding affinity to human phosphorylated ABL1 T315I mutant (S229 to K512 residues) expressed in mammalian expression system by KINOMEscan assay
[16] = molecular target: Casein kinase I isoform gamma-2 (Homo sapiens, UniProt P78368); assay: Binding affinity to full length human CSNK1G2 (M1 to K415 residues) expressed in bacterial expression system by KINOMEscan assay
[17] = molecular target: Epidermal growth factor receptor (Homo sapiens, UniProt P00533, L858R); assay: Binding affinity to partial length human EGFR (R669 to V1011 residues) L858R mutant expressed in bacterial expression system by KINOMEscan assay
[18] = molecular target: Receptor-type tyrosine-protein kinase FLT3 (Homo sapiens, UniProt P36888); assay: Binding affinity to human FLT3 (V592 to Y969 residues) expressed in bacterial expression system by KINOMEscan assay
[19] = molecular target: Glycogen synthase kinase-3 beta (Homo sapiens, UniProt P49841); assay: Binding affinity to full length human GSK3B (M1 to T433 residues) expressed in mammalian expression system by KINOMEscan assay
[20] = molecular target: MAP/microtubule affinity-regulating kinase 3 (Homo sapiens, UniProt P27448); assay: Binding affinity to full length human MARK3 (M1 to L729 residues) expressed in bacterial expression system by KINOMEscan assay
[21] = molecular target: Hepatocyte growth factor receptor (Homo sapiens, UniProt P08581); assay: Binding affinity to human MET (D1010 to S1367 residues) expressed in bacterial expression system by KINOMEscan assay
[22] = molecular target: Serine/threonine-protein kinase PAK 2 (Homo sapiens, UniProt Q13177); assay: Binding affinity to partial length human PAK2 (P151 to R525 residues) expressed in bacterial expression system by KINOMEscan assay
[23] = molecular target: Serine/threonine-protein kinase PAK 4 (Homo sapiens, UniProt O96013); assay: Binding affinity to partial length human PAK4 (Q144 to R438 residues) expressed in bacterial expression system by KINOMEscan assay
[24] = molecular target: Proto-oncogene tyrosine-protein kinase Src (Homo sapiens, UniProt P12931); assay: Binding affinity to human SRC (L240 to L536 residues) expressed in bacterial expression system by KINOMEscan assay
SRSF protein kinase 3 = SRSF protein kinase 3 (Homo sapiens, UniProt Q9UPE1); assay: Binding affinity to human SRPK3 (P41 to P567 residues) expressed in bacterial expression system by KINOMEscan assay
[25] = molecular target: Tyrosine-protein kinase ZAP-70 (Homo sapiens, UniProt P43403); assay: Binding affinity to human ZAP70 (D20 to G299 residues) expressed in mammalian expression system by KINOMEscan assay

Chain of Epidermal growth factor receptor (P00533 25-1210 L858R limits assumed): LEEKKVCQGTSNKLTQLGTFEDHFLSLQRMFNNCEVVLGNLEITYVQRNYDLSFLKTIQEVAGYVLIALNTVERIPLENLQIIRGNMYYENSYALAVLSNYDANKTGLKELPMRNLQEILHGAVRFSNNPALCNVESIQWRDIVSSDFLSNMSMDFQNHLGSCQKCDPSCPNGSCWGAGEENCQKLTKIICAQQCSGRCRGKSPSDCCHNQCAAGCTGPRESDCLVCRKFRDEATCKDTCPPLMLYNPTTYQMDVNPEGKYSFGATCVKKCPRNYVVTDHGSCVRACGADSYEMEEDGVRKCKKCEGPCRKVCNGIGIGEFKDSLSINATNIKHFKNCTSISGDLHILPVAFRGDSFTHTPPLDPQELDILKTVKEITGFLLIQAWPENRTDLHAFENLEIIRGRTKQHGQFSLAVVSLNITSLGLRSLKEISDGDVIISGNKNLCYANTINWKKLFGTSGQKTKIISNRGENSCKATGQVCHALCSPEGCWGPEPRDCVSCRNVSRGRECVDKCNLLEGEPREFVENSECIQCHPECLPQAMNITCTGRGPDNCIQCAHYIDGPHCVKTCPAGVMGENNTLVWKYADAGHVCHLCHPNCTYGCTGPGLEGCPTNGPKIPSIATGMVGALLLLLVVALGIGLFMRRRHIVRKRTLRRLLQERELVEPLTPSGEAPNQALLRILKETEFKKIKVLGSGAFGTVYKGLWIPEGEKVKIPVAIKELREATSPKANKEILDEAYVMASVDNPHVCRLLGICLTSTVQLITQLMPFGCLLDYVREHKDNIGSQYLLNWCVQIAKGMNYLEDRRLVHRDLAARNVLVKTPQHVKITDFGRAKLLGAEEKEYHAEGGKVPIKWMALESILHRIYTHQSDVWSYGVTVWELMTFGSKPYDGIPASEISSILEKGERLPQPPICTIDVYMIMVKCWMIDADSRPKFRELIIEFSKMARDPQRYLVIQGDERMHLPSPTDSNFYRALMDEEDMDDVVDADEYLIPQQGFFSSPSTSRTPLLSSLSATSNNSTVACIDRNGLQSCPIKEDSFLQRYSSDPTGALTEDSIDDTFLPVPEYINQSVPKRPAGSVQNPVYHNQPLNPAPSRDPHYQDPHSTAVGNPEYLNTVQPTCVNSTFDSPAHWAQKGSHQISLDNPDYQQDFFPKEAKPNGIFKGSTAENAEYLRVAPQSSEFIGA
Chain of MAP/microtubule affinity-regulating kinase 3 (P27448 whole entry, the tested form may be a part): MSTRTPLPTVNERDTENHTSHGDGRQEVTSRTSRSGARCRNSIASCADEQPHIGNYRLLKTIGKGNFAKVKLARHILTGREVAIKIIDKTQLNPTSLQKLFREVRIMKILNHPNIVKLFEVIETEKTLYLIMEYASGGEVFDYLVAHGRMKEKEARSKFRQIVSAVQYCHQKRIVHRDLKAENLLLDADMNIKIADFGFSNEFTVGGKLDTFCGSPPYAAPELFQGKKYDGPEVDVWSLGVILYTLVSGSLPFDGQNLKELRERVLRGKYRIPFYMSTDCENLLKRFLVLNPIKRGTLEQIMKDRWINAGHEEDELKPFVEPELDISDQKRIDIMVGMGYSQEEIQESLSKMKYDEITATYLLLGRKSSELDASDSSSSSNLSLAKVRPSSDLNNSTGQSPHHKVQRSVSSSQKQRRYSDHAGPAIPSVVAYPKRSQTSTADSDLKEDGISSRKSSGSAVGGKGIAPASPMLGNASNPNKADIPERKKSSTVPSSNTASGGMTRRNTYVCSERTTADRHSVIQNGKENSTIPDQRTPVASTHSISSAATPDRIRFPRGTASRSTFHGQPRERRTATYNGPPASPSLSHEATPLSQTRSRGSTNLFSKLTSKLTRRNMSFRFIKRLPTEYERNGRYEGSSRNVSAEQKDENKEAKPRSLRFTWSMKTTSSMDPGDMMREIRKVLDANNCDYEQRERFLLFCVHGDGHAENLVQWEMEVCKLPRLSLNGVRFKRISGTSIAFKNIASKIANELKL
Chain of Serine/threonine-protein kinase PAK 2 (Q13177 whole entry, the tested form may be a part): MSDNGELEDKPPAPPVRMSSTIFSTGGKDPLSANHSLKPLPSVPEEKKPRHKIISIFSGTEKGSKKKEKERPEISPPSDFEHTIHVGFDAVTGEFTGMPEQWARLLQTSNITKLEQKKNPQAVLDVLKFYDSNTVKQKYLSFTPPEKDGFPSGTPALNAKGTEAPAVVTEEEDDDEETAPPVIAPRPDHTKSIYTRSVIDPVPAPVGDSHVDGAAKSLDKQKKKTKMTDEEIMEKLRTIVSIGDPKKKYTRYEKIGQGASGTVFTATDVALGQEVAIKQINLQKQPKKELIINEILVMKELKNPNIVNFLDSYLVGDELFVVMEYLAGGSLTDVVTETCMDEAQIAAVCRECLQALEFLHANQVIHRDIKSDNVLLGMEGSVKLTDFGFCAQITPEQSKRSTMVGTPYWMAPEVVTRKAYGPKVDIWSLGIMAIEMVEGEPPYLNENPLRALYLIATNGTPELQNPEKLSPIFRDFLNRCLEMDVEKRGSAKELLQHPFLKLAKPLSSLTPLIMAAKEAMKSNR
Chain of Inhibitor of nuclear factor kappa-B kinase subunit alpha (Homo sapiens) (O15111 whole entry, the tested form may be a part, canonical isoform): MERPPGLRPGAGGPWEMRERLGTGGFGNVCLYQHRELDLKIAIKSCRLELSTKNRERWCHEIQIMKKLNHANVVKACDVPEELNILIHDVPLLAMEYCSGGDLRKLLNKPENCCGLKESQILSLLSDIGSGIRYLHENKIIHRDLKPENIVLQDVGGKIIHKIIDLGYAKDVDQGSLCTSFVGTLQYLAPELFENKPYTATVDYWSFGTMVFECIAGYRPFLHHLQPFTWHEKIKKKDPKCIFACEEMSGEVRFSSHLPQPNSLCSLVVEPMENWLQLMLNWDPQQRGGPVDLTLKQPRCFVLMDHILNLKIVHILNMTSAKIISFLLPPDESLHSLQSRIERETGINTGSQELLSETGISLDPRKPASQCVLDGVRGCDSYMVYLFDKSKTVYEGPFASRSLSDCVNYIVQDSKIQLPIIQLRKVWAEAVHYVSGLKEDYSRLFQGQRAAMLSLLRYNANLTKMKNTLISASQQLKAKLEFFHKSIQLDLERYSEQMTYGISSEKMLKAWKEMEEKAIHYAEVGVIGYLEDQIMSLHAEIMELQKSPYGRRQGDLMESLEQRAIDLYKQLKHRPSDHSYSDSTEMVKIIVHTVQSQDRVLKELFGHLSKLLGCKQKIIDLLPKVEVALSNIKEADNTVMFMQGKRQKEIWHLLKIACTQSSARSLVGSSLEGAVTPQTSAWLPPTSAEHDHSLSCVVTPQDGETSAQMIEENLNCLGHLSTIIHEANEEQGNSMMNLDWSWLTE
Chain of Non-receptor tyrosine-protein kinase TYK2 (P29597 whole entry, the tested form may be a part): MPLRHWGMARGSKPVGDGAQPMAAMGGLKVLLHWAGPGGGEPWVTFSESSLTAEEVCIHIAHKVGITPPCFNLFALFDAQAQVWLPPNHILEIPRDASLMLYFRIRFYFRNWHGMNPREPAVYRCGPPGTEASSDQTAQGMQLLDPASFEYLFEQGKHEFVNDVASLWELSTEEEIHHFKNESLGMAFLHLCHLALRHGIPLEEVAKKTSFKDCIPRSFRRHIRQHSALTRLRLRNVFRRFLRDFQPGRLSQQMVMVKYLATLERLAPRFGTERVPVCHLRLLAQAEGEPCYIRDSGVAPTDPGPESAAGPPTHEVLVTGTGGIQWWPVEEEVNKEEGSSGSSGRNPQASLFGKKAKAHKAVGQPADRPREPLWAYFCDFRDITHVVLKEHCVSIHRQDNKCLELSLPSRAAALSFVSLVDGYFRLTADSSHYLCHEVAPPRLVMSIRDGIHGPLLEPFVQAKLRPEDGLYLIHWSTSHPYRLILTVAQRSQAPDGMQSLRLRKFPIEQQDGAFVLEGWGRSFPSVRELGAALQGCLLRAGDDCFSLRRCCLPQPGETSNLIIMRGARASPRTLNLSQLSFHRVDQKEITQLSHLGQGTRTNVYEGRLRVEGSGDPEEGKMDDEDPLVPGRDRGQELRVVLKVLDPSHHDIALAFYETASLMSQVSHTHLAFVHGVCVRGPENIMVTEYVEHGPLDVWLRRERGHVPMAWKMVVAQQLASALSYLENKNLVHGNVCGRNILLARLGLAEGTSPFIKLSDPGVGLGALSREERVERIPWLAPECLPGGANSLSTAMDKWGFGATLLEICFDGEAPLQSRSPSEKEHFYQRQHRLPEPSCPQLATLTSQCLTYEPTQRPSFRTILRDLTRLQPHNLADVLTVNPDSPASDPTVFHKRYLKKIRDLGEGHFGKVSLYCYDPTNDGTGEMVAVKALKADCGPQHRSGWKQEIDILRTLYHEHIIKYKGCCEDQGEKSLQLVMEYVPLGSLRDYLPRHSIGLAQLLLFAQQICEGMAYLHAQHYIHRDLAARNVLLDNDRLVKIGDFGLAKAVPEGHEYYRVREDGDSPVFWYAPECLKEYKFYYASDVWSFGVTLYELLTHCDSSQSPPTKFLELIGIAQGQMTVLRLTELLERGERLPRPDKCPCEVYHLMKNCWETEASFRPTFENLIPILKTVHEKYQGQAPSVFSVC

CC(C)CN(C(=O)c1cccnc1)c1c2ccccc2c(=O)n2c1[nH]c1ccccc12
GI50 (HT-29 [1]): 24.1 µM
Activity (SW-620 [2]): Dose-dependent effect
Activity (HT-29 [3]): 42.2%
Activity (SW-620 [4]): Dose-dependent effect
Activity (SW-620 [5]): 19.6%
Activity (HT-29 [6]): Dose-dependent effect
Activity (HT-29 [7]): Dose-dependent effect
inhibition (Homo sapiens): Active
Activity (HT-29 [8]): Dose-dependent effect
Activity [9]: 90%
Activity [10]: 100%
Activity [11]: 100%
Activity [12]: 100%
Activity [13]: 100%
Activity [14]: 73%
Kd [15]: ≥ 5 µM
Kd [16]: ≥ 5 µM
Kd [17]: ≥ 5 µM
Kd [18]: ≥ 5 µM
Kd [19]: ≥ 5 µM
Kd [20]: ≥ 5 µM
Kd [21]: ≥ 5 µM
Kd [22]: ≥ 5 µM
Kd [23]: ≥ 5 µM
Kd [24]: ≥ 5 µM
Kd (SRSF protein kinase 3): ≥ 5 µM
Kd [25]: ≥ 5 µM
